MC4R barr agon: MC4R agonists recruiting beta-arrestin, primary screen, cell-based, luminescence, agonist arm of biased-ligand search. Melanocortin receptor 4 (Homo sapiens), P32245. U2OS MC4R beta-arrestin complementation; percent of melanotan II response, DMSO zero. activation, % at 8.9 µM. hit rate 0.98% among 360,000;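 active = activation above a per-plate cutoff, the mean activation of sample wells on that plate plus 3 SD, cut at about 8% in these data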
Target sequence (P32245 whole entry, looked up): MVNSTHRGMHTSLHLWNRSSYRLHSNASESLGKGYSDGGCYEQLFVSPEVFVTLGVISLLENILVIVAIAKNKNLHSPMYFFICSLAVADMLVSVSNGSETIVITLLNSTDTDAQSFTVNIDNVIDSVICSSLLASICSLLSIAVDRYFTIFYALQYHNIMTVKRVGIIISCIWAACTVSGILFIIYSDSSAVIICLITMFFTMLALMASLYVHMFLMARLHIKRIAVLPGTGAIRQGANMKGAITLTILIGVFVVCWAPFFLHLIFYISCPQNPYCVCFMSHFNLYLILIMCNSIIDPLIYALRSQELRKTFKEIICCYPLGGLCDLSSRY
MsrA act: bovine MsrA enzyme activators, primary screen, biochemical, absorbance, HTS; activation, % at 10.6 µM; hit rate 0.3% among 360,000; purified bovine MsrA, absorbance read-out; Methionine sulfoxide reductase A (Bos taurus); in the data active = activation above about 7.5%;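 also: 0% = vehicle and 100% = reference activator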
MC4R antag cAMP: MC4R antagonists of cAMP signaling, primary screen, cell-based, TR-FRET, antagonist arm of biased-ligand search; hit rate 0.48% among 360,000; Melanocortin receptor 4 (Homo sapiens), P32245; AID 540295, 2011; inhibition, % at 6.5 µM; MC4R-expressing cells, MTII-stimulated cAMP, LANCE TR-FRET;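 active = inhibition above its plate's cutoff, the mean of tested wells on that plate plus 3 SD, cut at about 29% in these data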;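 also: 0% = Melanotan II alone and 100% = Melanotan II plus saturating MCL0020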
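Assay system: human MC4R-expressing U2OS cells; reagent: Melanotan II stimulation of cells; dosing: 6.5 µM single dose; timing: compound 30 min, challenge 1 h, detection 1 h; signal: TR-FRET cAMP assay; replicates: one well per compound, no replicates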
MsrA inh: bovine MsrA enzyme inhibitors, primary screen, biochemical, absorbance, HTS | Methionine sulfoxide reductase A (Bos taurus) | purified bovine MsrA, absorbance read-out | inhibition, % at 15.5 µM | hit rate 0.75% among 360,000; in the data active = inhibition above about 4.5%;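 also: 0% = vehicle wells with enzyme and 100% = reference inhibitor wells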
* marks the source's active call; other numbers are inactive results; x = no result given. A selection: hits, their analogues and other compounds. The true share with any hit is near 2.3%.

SMILES | MC4R barr agon | MsrA act | MC4R antag cAMP | MsrA inh
Cc1ccc(Cc2cnc(NC(=O)/C(C#N)=C/c3ccc(-c4ccc([N+](=O)[O-])cc4)o3)s2)cc1 | -1 | -5 | 2 | -1
Cc1cccc(C(=O)NCC(=O)OCC(=O)NCCNC(=O)COC(=O)CNC(=O)c2cccc(C)c2)c1 | 0 | 0 | 14 | -2
O=C1C(=O)c2c(C(=O)c3ccccc3)coc2-c2ccccc21 | 8.7* | 6 | -16 | 0
O=C(COC(=O)C1=COCCO1)Nc1cc(S(=O)(=O)N2CCCCC2)ccc1Cl | -1 | -3 | 0 | 1
O=C(Nc1ccc(S(=O)(=O)N2CCOCC2)cc1)c1cc(-c2cc(Cl)ccc2O)n[nH]1 | 9.1* | 1 | -13 | 1
O=C(COn1nnc2ccc(Cl)cc21)Nc1ccc(F)cc1 | 4 | -1 | 9 | 0
Cc1cc(C)c2c(=O)n(CC(=O)N3CCC(N4CCCCC4)CC3)sc2n1 | -1 | -5 | -3 | 2
CC1(OC(=O)CCc2ccccc2)C(=O)C=C2C=C(c3ccc(C#N)cc3)N(CC3CC3)C=C2C1=O (stereo not drawn) | -2 | -3 | 14 | 0
Cc1ccc(Cn2c(SCC(=O)Nc3cc(C)on3)nc3ccccc3c2=O)cc1 | 8.8* | -1 | -8 | 0
COc1ccc(/C=N/NC(=O)c2ccc(Cl)cc2)cc1Cn1cc(Cl)cn1 | 8.7* | -4 | 0 | 0
COc1cccc(-c2cc(C(=O)Nc3cc(C)on3)no2)c1 | 8.5* | 0 | 1 | -2
O=C(NCc1ccc(OC(F)(F)F)cc1)C1CC(c2ccc(C(F)(F)F)cc2)=NO1 (stereo not drawn) | 5 | 0 | 5 | 0
Cc1cc(C(=O)COc2ccc(C#N)cc2)c(C)n1CC1CCCO1 (stereo not drawn) | 0 | -11 | 4 | 1
O=C(Cn1cc(COc2ccc(Br)cc2[N+](=O)[O-])nn1)c1ccc(O)cc1 | -2 | -5 | -5 | 4.6*
CCOC(=O)C1CCN(C2=NC(=O)/C(=C/c3ccc(Cl)cc3)S2)CC1 | -1 | -3 | 11 | 4.7*
C=Cc1ccc(Cn2c(C)c(C(=O)NCc3ccc(C#N)cc3)sc2=O)cc1 | 1 | 2 | 22 | -1
Cc1cccc(OCC(=O)O/N=C(\N)c2ccc(Cl)cc2)c1 | 12* | -1 | -2 | x
CN1CCN(C(=O)/C(=C/c2ccc(N(C)C)cc2)NC(=O)c2ccccc2)CC1 | -1 | -4 | 1 | 4.6*
CCOC(=O)CN1N=C(/C=C/c2ccc(OC)cc2)CCC1=O | 0 | -10 | -2 | 6.1*
COc1ccccc1-c1cc(C(F)(F)F)n2ncc(S(=O)(=O)c3ccccc3)c2n1 | 1 | -11 | 12 | 9.4*
COc1ccc(C=O)cc1COc1ccc(Cl)cc1[N+](=O)[O-] | 9.9* | -13 | -7 | -2
CC(/C=N/NC(=O)c1ccncc1)=C\c1ccccc1 | 1 | -8 | -8 | 5.2*
C=C(C)c1cccc(C(C)(C)NC(=O)NC2CCN(Cc3ccccc3)CC2)c1 | 3 | -7 | 5 | 0
COc1ccc(OC)c(-c2c3c([nH]c(=S)c2C#N)CCCC3)c1 | 0 | 2 | 8 | -1
CCOC(=O)C(C)N1N=C(/C=C/c2ccc(OC)cc2)CCC1=O (stereo not drawn) | -1 | -8 | -1 | 6.1*
SMILES | MC4R barr agon | MsrA act | MC4R antag cAMP | MsrA inh
CC(C)(C)c1ccc(OCc2ccc(C(=O)N/N=C/c3ccc([N+](=O)[O-])cc3)o2)cc1 | 9.1* | -5 | 11 | 0
COC(=O)c1ccc(/C=C(\C#N)C(=O)NC(C)c2ccccc2)cc1 (stereo not drawn) | -4 | -7 | 14 | 0
CC(C)(C)c1ccc(C(=S)N2CCN(c3ccccc3)CC2)cc1 | 9.0* | -10 | 10 | -1
COc1ccc(C(C)NC(=O)CC23CC4CC(CC(C4)C2)C3)cc1 (stereo not drawn) | 1 | -5 | 3 | 0
CCCCc1nnc(NC(=O)C2CC(=O)N(c3ccc4c(c3)OCCO4)C2)s1 (stereo not drawn) | -2 | -5 | 0 | -2
O=[N+]([O-])c1ccc(Sc2cccc3cccnc23)c([N+](=O)[O-])c1 | -2 | 1 | -3 | 0
COc1ccc(CCNC(=O)C2CCN(S(=O)(=O)c3ccc(OC)c(OC)c3)CC2)cc1OC | 2 | -2 | 23 | -1
Nc1c(C(=O)Nc2ccc3c(c2)OCCO3)nnn1Cc1ccc(Br)cc1 | 8.4* | -1 | 2 | 1
O=C1Nc2ccccc2C1(c1ccccc1)c1ccccc1 | 37* | 0 | -1 | 1
CC1(NC(=S)Nc2ccccc2)CCS(=O)(=O)C1 (stereo not drawn) | 9.1* | -7 | 1 | 0

High-throughput results (PubChem BioAssay)
